Source: PubChem BioAssay
MEKK2wt PB1 HTS = modulators of MEK5 binding to wildtype MEKK2, primary screen, biochemical, multiplex bead flow cytometry, Alexa488-MEK5; Mitogen-activated protein kinase kinase kinase 2 (Homo sapiens), Q9Y2U5; Alexa488-MEK5 binding to MEKK2 WT; actives lie on both sides; binding response (% of control), % at 10 µM; 1.1% of 290,000 active; AID 1531, 2009; in the data active = binding response below about 67% or above about 130%
DSG3 Ab inh = inhibitors of pemphigus antibody binding to DSG3, primary screen, biochemical, bead-based, flow cytometry, scFv-GFP; AID 588358, 2011; 0.48% of 310,000 active; DSG3-coupled beads, scFv-anti-DSG3-GFP binding; active compounds read low; Desmoglein-3 (Homo sapiens), P32926; binding (percent of control), % at 10 µM;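 active = binding more than 3 SD below its plate's average and above zero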;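 also: hits lower antibody fragment binding to DSG3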
Apaf-1 inh = inhibitors of human Apaf-1 apoptosome, primary screen, biochemical, DEVD-Rh110 fluorescence, uHTS; Apoptotic protease-activating factor 1 (Homo sapiens), O14727; reconstituted apoptosome caspase-3 activity; inhibition, % at 20 µM; 0.71% of 330,000 active; AID 489030, 2010; active = inhibition of at least 40% at 20 µM
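Material: reconstituted apoptosome with Apaf-1, cytochrome c, caspase-9, procaspase-3, dATP; medium: pH 7.5 Hepes buffer with CHAPS, BSA, DTT; also added: cytochrome c and DEVD-Rh110 substrate; timing: 30 min plus 50 min, RT; signal: Rh110 fluorescence intensity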
MEKK2 mut-MEK5 = MEK5 binding signal on mutant MEKK2 PB1, primary screen, biochemical, multiplex bead flow cytometry, Alexa488-MEK5. Alexa488-MEK5 binding to MEKK2 mutant. percent response, % at 10 µM. 0.35% of 290,000 active. AID 1530, 2009; in the data active = percent response above about 24%, passing the limit was not always enough
UBC13 inh = UBC13 polyubiquitin chain formation inhibitors, primary screen, biochemical, TR-FRET, uHTS; Ubiquitin-conjugating enzyme E2 N (Homo sapiens), P61088; inhibition, % at 20 µM; 0.47% of 330,000 active; AID 485273, 2010; in the data active = inhibition above about 45%, passing the limit was not always enough
MEKK3 PB1 HTS = modulators of MEKK3-MEK5 PB1 binding, primary screen, biochemical, wildtype MEKK3, multiplex bead flow cytometry, Alexa488-MEK5. bead-based flow cytometry, Alexa488-MEK5 binding to MEKK3; actives lie on both sides; 0 = blocked by unlabeled MEK5, 100 = vehicle. AID 1529, 2009. 1.4% of 290,000 active. Mitogen-activated protein kinase kinase kinase 3 (Homo sapiens), Q99759. binding response (% of control), % at 10 µM;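 active = binding response more than 3 SD above or below the average of its plate-row segment, actives on both sides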;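 also: Alexa488 bead fluorescence after subtracting the streptavidin-only scavenger bead signal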
MEKK2wt confirm = modulators of MEK5 binding to wildtype MEKK2, confirmation, biochemical, single concentration, multiplex bead flow cytometry; shares compounds with MEKK3 PB1 HTS; Alexa488-MEK5 binding to MEKK2 WT; actives lie on both sides; binding response (% of control), % at 10 µM; 2.4% of 5,900 active; AID 1892, 2009; in the data active = binding response below about 16% or above about 210%; inactive = in between
MEKK2mut confirm = mutant MEKK2 PB1-MEK5 binding signal retest – biochemical, single concentration, multiplex bead flow cytometry, confirmation; shares compounds with MEKK3 PB1 HTS; Alexa488-MEK5 binding to MEKK2 mutant; percent response, % at 10 µM; 2% of 5,900 active; AID 1893, 2009; in the data active = percent response mostly above about 71%, no sharp cut-off; inactive = mostly below about 38%;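 also: higher means compound restores mutant binding toward wildtype level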
MEKK3-MEK5 inh = MEKK3 wild-type PB1 binding to MEK5, inhibitors, confirmation, biochemical, bead multiplex flow cytometry, single concentration, wildtype; shares compounds with MEKK3 PB1 HTS; Alexa488-MEK5 binding to MEKK3; active compounds read low; binding response (% of control), % at 10 µM; 1.8% of 5,900 active;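 active = binding response below 72% of control, or above a set upper limit, though filed actives all read lower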;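 also: lower values mean stronger disruption of MEK5 binding to MEKK3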
Of the large screens only hits and unclear results are named; the others gave an inactive call (follow-up assays come after a bar, where shown); [ ] = dose if it differs, or a comment. This is a sample that favours compounds with a hit; in the whole collection about 3.2% have one here.

O=C(CNCCC1=CCCCC1)Nc1ccc(N2CCCCCC2)cc1	MEKK2wt PB1 HTS 188 | MEKK2wt confirm inactive | MEKK2mut confirm inactive | MEKK3-MEK5 inh inactive
Cc1cccc(OCC(=O)Nc2ccccc2C(=O)N2CCOCC2)c1	MEKK3 PB1 HTS 130 | MEKK2wt confirm inactive | MEKK2mut confirm inactive | MEKK3-MEK5 inh inactive
Cc1ccccc1N(CC(=O)NCc1ccc2c(c1)OCO2)C(=O)CCC(=O)Nc1ccccn1	MEKK3 PB1 HTS 76[inhibitor] | MEKK2wt confirm inactive | MEKK2mut confirm inactive | MEKK3-MEK5 inh inactive
CC(=O)CCCC(NS(=O)(=O)CCC(Cl)(Cl)Cl)c1ccccc1 (stereo not drawn)	none
Cc1ccc(S(=O)(=O)N2CCC(C(=O)NCCCN3CCCCCC3)CC2)cc1	MEKK2wt PB1 HTS 160.0 | MEKK2wt confirm inactive | MEKK2mut confirm inactive | MEKK3-MEK5 inh inactive
CCC(=O)N[C@@H]1CC(C(C)(C)NC(=O)CC)CC=C1C (stereo partly drawn)	MEKK2wt PB1 HTS 1.0[inhibitor], MEKK3 PB1 HTS 2.0[inhibitor] (no result: DSG3 Ab inh) | MEKK2wt confirm inactive | MEKK2mut confirm inactive | MEKK3-MEK5 inh inactive
O=C(COC(=O)C1CCCCC1)Nc1ccc(N2CCCCC2)cc1	MEKK2wt PB1 HTS 150, MEKK2 mut-MEK5 47 | MEKK2wt confirm inactive | MEKK2mut confirm inactive | MEKK3-MEK5 inh inactive
CCOCCCNC(=O)CN1CCN(c2ccc(F)cc2)CC1	none
Cc1cccc(NC(=O)c2ccc(NCCc3ccccc3)c([N+](=O)[O-])c2)c1	MEKK3 PB1 HTS 135.0 | MEKK2wt confirm inactive | MEKK2mut confirm inactive | MEKK3-MEK5 inh inactive
CCCC(CCC(=O)Nc1ccc(C(=O)OC)cc1)C(=O)O (stereo not drawn)	MEKK3 PB1 HTS 125 | MEKK2wt confirm inactive | MEKK2mut confirm inactive | MEKK3-MEK5 inh inactive
CCOC(=O)C1CCN(C(=O)c2ccccc2)c2scc(-c3ccccc3)c2C1=O (stereo not drawn)	none (no result: MEKK2wt PB1 HTS, Apaf-1 inh, MEKK2 mut-MEK5, UBC13 inh, MEKK3 PB1 HTS)
NC(N)=N/N=C/c1ccc(OS(=O)(=O)c2ccccc2)cc1	MEKK2wt PB1 HTS 146.0 | MEKK2wt confirm inactive | MEKK2mut confirm inactive | MEKK3-MEK5 inh inactive
COc1cc(OC)c(-c2c3cc(O)c(=O)cc-3oc3cc(O)c(O)cc23)cc1OC	none
O=C(CN(C(=O)CCC(=O)Nc1ccccn1)c1ccccc1F)NCc1ccc2c(c1)OCO2	none
Cc1ccc(CN2CCN(CC(=O)NCCCN3CCN(c4ccc(F)cc4)CC3)C2=O)cc1	MEKK2 mut-MEK5 24 | MEKK2wt confirm inactive | MEKK2mut confirm inactive | MEKK3-MEK5 inh inactive
COCCCN1C(=O)C(CC(=O)NC2CCCC2)CC(C(=O)N2CCOCC2)=C1C (stereo not drawn)	none (no result: MEKK2wt PB1 HTS, Apaf-1 inh, MEKK2 mut-MEK5, UBC13 inh, MEKK3 PB1 HTS)
CC1(OC(=O)C2CCCC2)C(=O)C=C2C=C(c3ccsc3)N(CCN3CCOCC3)C=C2C1=O (stereo not drawn)	MEKK2wt PB1 HTS 146.0 (no result: DSG3 Ab inh) | MEKK2wt confirm inactive | MEKK2mut confirm inactive | MEKK3-MEK5 inh inactive
Cc1cc(NC(=O)COC(=O)COc2ccc3c(c2)CCC3)no1	MEKK3 PB1 HTS 132 | MEKK2wt confirm inactive | MEKK2mut confirm inactive | MEKK3-MEK5 inh inactive
Nc1c(C(=O)CSc2n[nH]c(-c3ccccc3)n2)c(=O)[nH]c(=O)n1C1CC1	none (no result: MEKK2wt PB1 HTS, MEKK2 mut-MEK5, MEKK3 PB1 HTS)
